{
  "source": "paper PMC6896334",
  "about": "(Cell reports, 2019)",
  "key": {"Id1 [1]": {"target": "T1, Id1 (Mus musculus, UniProt P20067)", "T1 sequence (P20067 1-148 isoform P20067-2)": "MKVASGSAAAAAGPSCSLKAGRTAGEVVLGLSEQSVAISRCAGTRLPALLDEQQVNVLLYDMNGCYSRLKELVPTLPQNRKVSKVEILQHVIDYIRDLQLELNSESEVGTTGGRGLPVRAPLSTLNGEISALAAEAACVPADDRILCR", "experiment": "Circular dichroism", "format": "binding", "conditions": "AGX51 0–50 μM; AGXA 0–110 μM in DMSO"}, "HCT116 cells": {"tested_on": "HCT116 cells", "experiment": "HCT116 cell cycle analysis", "format": "cell-based, human", "conditions": "HCT116, 40 μM, 4-24 hours", "outline": "(§1)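 Cells exposed to test compound or DMSO, then trypsinised, PBS-washed and fixed in 70% ethanol at −20°C. After centrifugation and PBS wash, cells were stained in PI/RNase buffer for 15 min at room temperature. DNA content was analysed by flow cytometry.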"}, "[2]": {"experiment": "Pharmacokinetics in serum after i.p. injection", "format": "in vivo, mouse", "conditions": "for mean maximum serum concentration: mice", "outline": "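Eight-week-old male BALB/c mice received a single i.p. dose of 30, 50 or 100 mg/kg in 70% DMSO, with another group given 100 mg/kg in 100% DMSO (n = 3 per group). Blood was drawn at 30 min, 1, 3, 6 and 24 h. […] was quantified by a validated LC-MS protocol.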"}, "Id3": {"target": "T2, Id3 (Mus musculus, UniProt P41133)", "T2 sequence (P41133 1-119)": "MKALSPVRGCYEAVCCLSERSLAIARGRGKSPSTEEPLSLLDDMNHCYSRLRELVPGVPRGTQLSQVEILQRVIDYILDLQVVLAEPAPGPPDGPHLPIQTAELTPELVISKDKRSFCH", "experiment": "Circular dichroism", "format": "binding"}, "4T1 cells": {"tested_on": "4T1 cells", "experiment": "4T1 cell-based IC50", "conditions": "Mus musculus, 4T1, 24 h", "outline": "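4T1 cells exposed to 0–20 µM test compound for 24 h. Whole-cell lysates were immunoblotted for Id1. Band intensities were read on 700/800 nm infrared channels, blank-subtracted and normalised to tubulin, and IC50 was taken from these blots.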"}, "[3]": {"experiment": "Concentration of AGX51 in the eyes after i.p. dosing", "format": "in vivo, mouse", "outline": "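Test compound given i.p. at 30 mg/kg. Eyes were dissected at time points over 24 h, extracted, and compound content per eye measured by mass spectrometry.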"}, "ID1 mRNA": {"tested_on": "ID1 mRNA", "experiment": "qRT-PCR for ID1 in HCT116 cells", "format": "cell-based, human", "conditions": "HCT116, 40 μM, 24 hours", "outline": "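ID1 transcript measured by qRT-PCR after treatment, using validated QuantiTect primer sets with GAPDH as reference. Fold change was calculated by the delta-delta CT method.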"}, "HUVECs": {"tested_on": "HUVECs", "experiment": "HUVEC cell cycle analysis", "format": "cell-based, human", "conditions": "20 μM, 24 h", "outline": "as §1"}, "E47": {"target": "T3, E47 (Homo sapiens, UniProt P15923)", "T3 sequence (P15923 1-651 isoform P15923-2)": "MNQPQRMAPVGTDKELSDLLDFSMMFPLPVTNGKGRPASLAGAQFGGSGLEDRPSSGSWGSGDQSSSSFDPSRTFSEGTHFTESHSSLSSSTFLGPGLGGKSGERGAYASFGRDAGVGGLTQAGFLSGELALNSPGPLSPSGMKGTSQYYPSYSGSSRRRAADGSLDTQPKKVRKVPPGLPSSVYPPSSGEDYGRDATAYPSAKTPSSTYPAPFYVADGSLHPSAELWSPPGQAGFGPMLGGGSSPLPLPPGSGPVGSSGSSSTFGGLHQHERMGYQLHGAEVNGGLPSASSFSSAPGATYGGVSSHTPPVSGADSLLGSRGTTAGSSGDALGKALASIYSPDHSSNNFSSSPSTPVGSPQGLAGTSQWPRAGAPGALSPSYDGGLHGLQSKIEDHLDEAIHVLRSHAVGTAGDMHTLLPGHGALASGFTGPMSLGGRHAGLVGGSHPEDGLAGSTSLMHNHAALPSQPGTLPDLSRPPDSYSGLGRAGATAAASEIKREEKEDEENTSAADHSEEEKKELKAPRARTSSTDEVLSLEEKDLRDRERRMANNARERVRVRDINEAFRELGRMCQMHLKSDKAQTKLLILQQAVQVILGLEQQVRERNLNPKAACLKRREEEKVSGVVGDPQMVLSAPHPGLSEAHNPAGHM", "experiment": "Circular dichroism", "format": "binding", "conditions": "AGX51 0, 10, 20, 50 μM"}, "ID1 [4]": {"target": "T4, ID1 (Homo sapiens, UniProt P41134)", "T4 sequence (P41134 1-155)": "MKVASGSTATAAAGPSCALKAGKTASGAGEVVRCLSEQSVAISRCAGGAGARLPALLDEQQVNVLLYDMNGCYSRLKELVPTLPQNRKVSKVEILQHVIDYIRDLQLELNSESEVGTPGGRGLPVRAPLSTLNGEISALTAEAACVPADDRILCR", "experiment": "Western blot for ID1 in HUVECs", "format": "cell-based", "conditions": "0–40 μM, 24 h", "outline": "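HUVECs treated with 0–40 µM test compound for 24 h. Whole-cell lysates were immunoblotted for the target protein. Infrared band intensities were blank-subtracted and normalised to tubulin.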"}},
  "note": "Several values for one entry are separate records, joined by “and”; a condition that tells them apart may be missing. Equal values may be shown once.",
  "data": [
    {"smiles": "CCC(=O)N(CCC(c1ccc2c(c1)OCO2)c1ccccc1OC)Cc1ccccc1", "note": "(centres unmarked) [AGX51, N-(3-(benzo[d][1,3]dioxol-5-yl)-3-(2-methoxyphenyl)propyl)-N-benzylpropionamide]", "values": [
      {"measurement": "effect on Id1 secondary structure (CD spectra)", "setting": "Id1 [1]", "result": "significant alteration in the 2° structure of Id1"},
      {"measurement": "cell cycle effect", "setting": "HCT116 cells", "result": "G0/G1 growth arrest"},
      {"measurement": "half-life", "setting": "[2]; male, BALB/c, mouse, serum, ip", "result": "~3", "unit": "h"},
      {"measurement": "mean maximum serum concentration", "setting": "[2]; i.p. 30 mg/kg in 70% DMSO, 30 mg/kg", "result": "1.1 μg/mL and 2.7 μM"},
      {"measurement": "mean maximum serum concentration", "setting": "[2]; i.p. 50 mg/kg in 70% DMSO, 50 mg/kg", "result": "1.6 μg/mL and 4 μM"},
      {"measurement": "mean maximum serum concentration", "setting": "[2]; i.p. 100 mg/kg in 70% DMSO, compared with lower doses", "result": "not increased further"},
      {"measurement": "effect on Id3 secondary structure (CD)", "setting": "Id3", "result": "small but reproducible effect"},
      {"measurement": "IC50", "setting": "4T1 cells", "result": 26.7, "unit": "µM"},
      {"measurement": "half-life", "setting": "[3]; male, BALB/c, mouse, eye, ip, 30 mg/kg", "result": 3.7, "unit": "h"},
      {"measurement": "maximum concentration in the eye", "setting": "[3]; mice, i.p. 30 mg/kg, after 30 min", "result": "~ 4 ng/eye"},
      {"measurement": "ID1 mRNA levels", "setting": "ID1 mRNA", "result": "increase in ID1 mRNA levels"},
      {"measurement": "cell cycle effect", "setting": "HUVECs", "result": "G0/G1 growth arrest"},
      {"measurement": "interaction with E47 (CD)", "setting": "E47", "result": "no evidence of an interaction"},
      {"measurement": "concentration at which a significant decrease in ID1 protein levels was observed", "setting": "ID1 [4]", "result": 10, "unit": "µM"}
    ]}
  ]
}
